According to paper PMC3481835 (Clinical pharmacology and therapeutics, 2011):
Read-outs that look alike come from different tables or passages of the source.

What was measured:
CYP3A4 [1] = conditions: cited from earlier work; for decrease in urinary 6β-hydroxycortisol to cortisol-ratio: range printed for the three inhibitors
[2] = Renal clearance of cortisol; type: in vivo, human
CYP3A4 [3] = target: T1, CYP3A4 (Homo sapiens, UniProt P08684); conditions: recombinant enzyme, pH 7.4
CYP2B6 [4] = target: T2, CYP2B6 (Homo sapiens, UniProt P20813); conditions: recombinant enzyme
T2 sequence (P20813 1-491): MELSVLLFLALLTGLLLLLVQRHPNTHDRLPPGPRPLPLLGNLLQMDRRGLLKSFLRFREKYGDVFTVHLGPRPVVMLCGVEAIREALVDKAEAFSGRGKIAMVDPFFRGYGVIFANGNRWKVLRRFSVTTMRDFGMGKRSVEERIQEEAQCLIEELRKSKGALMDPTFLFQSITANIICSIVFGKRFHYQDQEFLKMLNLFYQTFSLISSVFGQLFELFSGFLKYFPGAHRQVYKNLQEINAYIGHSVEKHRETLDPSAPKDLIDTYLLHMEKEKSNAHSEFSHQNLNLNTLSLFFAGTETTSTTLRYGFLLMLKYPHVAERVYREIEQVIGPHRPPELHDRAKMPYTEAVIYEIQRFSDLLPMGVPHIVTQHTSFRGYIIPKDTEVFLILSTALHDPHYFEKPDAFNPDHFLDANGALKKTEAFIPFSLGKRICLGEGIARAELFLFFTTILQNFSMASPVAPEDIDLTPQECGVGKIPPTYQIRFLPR

CYP2B6 [5] = target: T2, CYP2B6; experiment: 6β-hydroxylation by recombinantly-expressed CYP2B6; conditions: recombinantly-expressed enzyme
Fraction unbound = type: in vitro ADME; conditions: human, pooled human liver microsomes
Procedure, shortened: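 Pooled microsomes from three CYP3A5*3/*3 donors (equal protein each), 0.5 mg/mL, spiked with test compound at 5, 50 or 1000 nM, duplicates. Each sample split: one aliquot ultracentrifuged at 445,760 g, 140 min, 37 °C; the other held at 37 °C for the same time. Upper clear layer and uncentrifuged sample taken into ACN with deuterated internal standard; HPLC (C8, ammonium acetate/ACN gradient) with LC-MS.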

CYP3A4 [6] = target: T1, CYP3A4; experiment: Formation clearance; type: in vivo; conditions: 50 mg itraconazole
CYP3A4 [7] = type: in vivo, human
[8] = Plasma concentrations of cortisol and cortisone after itraconazole; type: in vivo, human; conditions: single doses 50, 200 and 400 mg po
CYP3A4 [9] = conditions: during treatment; cited from earlier work
CYP3A4 [10] = target: T1, CYP3A4; experiment: in vitro; conditions: pH 7.4
CYP3A4 [11] = target: T1, CYP3A4; experiment: in vitro; conditions: pH 7.4; remark: listed apart in the source
CYP3A4 [12] = conditions: cited from earlier work; for predicted decrease in CYP3A4 mediated clearance: predicted from I/Ki

T1 sequence (P08684 whole entry): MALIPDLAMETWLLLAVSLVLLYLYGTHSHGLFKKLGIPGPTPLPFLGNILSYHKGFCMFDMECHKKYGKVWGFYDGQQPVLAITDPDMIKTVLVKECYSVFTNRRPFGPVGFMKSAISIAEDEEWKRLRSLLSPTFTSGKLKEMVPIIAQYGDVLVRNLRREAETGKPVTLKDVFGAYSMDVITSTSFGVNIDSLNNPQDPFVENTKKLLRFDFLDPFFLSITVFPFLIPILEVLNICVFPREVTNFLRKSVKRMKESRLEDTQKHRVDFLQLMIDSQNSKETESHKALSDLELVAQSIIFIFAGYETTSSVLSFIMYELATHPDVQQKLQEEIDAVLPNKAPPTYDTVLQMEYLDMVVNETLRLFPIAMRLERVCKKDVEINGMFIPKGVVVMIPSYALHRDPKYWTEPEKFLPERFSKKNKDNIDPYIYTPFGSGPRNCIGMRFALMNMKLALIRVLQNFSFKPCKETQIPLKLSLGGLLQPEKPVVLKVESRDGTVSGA

CC(C)CN(C[C@@H](O)[C@H](Cc1ccccc1)NC(=O)O[C@H]1CCOC1)S(=O)(=O)c1ccc(N)cc1 [amprenavir]
effect on urinary 6β-hydroxycortisol to cortisol ratio (CYP3A4 [1]): no significant inhibitory effect

CC[C@H]1OC(=O)[C@H](C)[C@@H](O[C@H]2C[C@@](C)(OC)[C@@H](O)[C@H](C)O2)[C@H](C)[C@@H](O[C@@H]2O[C@H](C)C[C@H](N(C)C)[C@H]2O)[C@](C)(OC)C[C@@H](C)C(=O)[C@H](C)[C@@H](O)[C@]1(C)O [clarithromycin]
decrease in urinary 6β-hydroxycortisol to cortisol-ratio (CYP3A4 [1]): 15-65%

C[C@]12CCC(=O)C=C1CC[C@@H]1[C@@H]2[C@@H](O)C[C@@]2(C)[C@H]1CC[C@]2(O)C(=O)CO [cortisol]
CL renal ([2]; both, human, urine and plasma): 0.283 mL/min
intrinsic clearance (CLint), 6β-hydroxylation by CYP3A4 (CYP3A4 [3]): 0.18 mL/min/nmol CYP3A4
v, 6β-hydroxylation by CYP2B6 (CYP2B6 [4]; human, 25 µM, pH 7.4): 0.11 pmol/min/pmol
CYP3A4 mediated CLint relative to CYP2B6 mediated CLint (CYP2B6 [4]; human, pH 7.4): 40 fold
apparent CYP2B6 mediated intrinsic clearance (CYP2B6 [4]; human, pH 7.4): 0.0045 mL/min/nmol P450
6β-hydroxylation detected with CYP2B6 (CYP2B6 [4]): observed

C[C@]12CCC(=O)C=C1CC[C@@H]1[C@@H]2C(=O)C[C@@]2(C)[C@H]1CC[C@]2(O)C(=O)CO [cortisone]
6β-hydroxylation detected with CYP2B6 (CYP2B6 [5]): not

C#C[C@]1(O)CC[C@H]2[C@@H]3CCC4=Cc5oncc5C[C@]4(C)[C@H]3CC[C@@]21C [danazol]
decrease in urinary 6β-hydroxycortisol to cortisol-ratio (CYP3A4 [1]): 15-65%

CCC(C)n1ncn(-c2ccc(N3CCN(c4ccc(OCC5COC(Cn6cncn6)(c6ccc(Cl)cc6Cl)O5)cc4)CC3)cc2)c1=O (stereo not shown) [itraconazole]
fraction unbound at 140 min (Fraction unbound): 0.046 ± 0.01
decrease in the CLf processes (CYP3A4 [6]): No significant decrease
effect on renal clearance of cortisol ([2]; escalating itraconazole doses): unchanged
predicted decrease in oral midazolam clearance (CYP3A4 [7]; 50 mg ITZ): 30%
predicted decrease in hepatic midazolam clearance (CYP3A4 [7]; 50 mg ITZ, from circulating ITZ and metabolites and in vitro IC50): 21%
predicted decrease in oral midazolam clearance (CYP3A4 [7]; 200 mg ITZ): 77%
effect on the plasma concentrations of cortisol or cortisone [8]: no effect
decrease in 4β-hydroxycholesterol concentrations (CYP3A4 [9]): 21-29%
decrease in total cholesterol (CYP3A4 [9]): 10%
Emax at 15 min (CYP3A4 [10]): 78 to 85%
Emax at 15 min (CYP3A4 [11]): 78 to 85%
decrease in MDZ CL/F (CYP3A4 [12]; 50 mg itraconazole): 50%
predicted decrease in CYP3A4 mediated clearance (CYP3A4 [12]; 24-48 hours after 400 mg): 50-70%
decrease in MDZ CL/F (CYP3A4 [12]; 200 and 400 mg itraconazole): 80%
expected persistence of CYP3A4 inhibition (CYP3A4 [12]; after 400 mg, return to baseline at 72 hours): 48 h
RKi (IC50,in vitro/IC50,in vivo), itraconazole-oral MDZ interaction (CYP3A4 [12]): 14.5
predicted decrease in CYP3A4 mediated clearance (CYP3A4 [12]; first 24 hours after 400 mg): 70-90%

Cc1ncc2n1-c1ccc(Cl)cc1C(c1ccccc1F)=NC2 [midazolam]
in vivo fm attributed to CYP3A4, midazolam metabolism (CYP3A4 [12]; ref not given): 84%
